# From ChEMBL document CHEMBL3864163, “I. Discovery of a novel series of CXCR3 antagonists. Multiparametric optimization of N,N-disubstituted benzylamines” (Bioorg Med Chem Lett, 2016)
# Experiments:
# [1] = biological target: T1, C-X-C chemokine receptor type 3 (Homo sapiens, UniProt P49682); experiment: Displacement of [125I]-CXCL10 from human recombinant CXCR3 transfected in Flp-In-CHO cell membranes after 60 mins by gamma counting method
# T1 sequence (P49682 whole entry): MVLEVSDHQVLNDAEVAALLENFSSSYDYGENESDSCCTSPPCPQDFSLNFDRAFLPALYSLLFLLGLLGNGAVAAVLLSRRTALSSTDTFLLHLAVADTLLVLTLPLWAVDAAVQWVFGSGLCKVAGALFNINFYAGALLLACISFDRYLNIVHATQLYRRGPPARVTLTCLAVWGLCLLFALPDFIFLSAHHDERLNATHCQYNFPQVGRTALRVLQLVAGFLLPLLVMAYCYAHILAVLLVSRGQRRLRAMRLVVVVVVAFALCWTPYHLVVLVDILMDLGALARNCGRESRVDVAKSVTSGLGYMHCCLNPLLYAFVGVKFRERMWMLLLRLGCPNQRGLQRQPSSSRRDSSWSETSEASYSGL
# [2] = Metabolic stability in human liver microsomes assessed as parent compound remaining in presence of NADPH by LC-MS/MS method; type: ADME
# Procedure, shortened: (§1)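 Compound incubated with liver microsomes (human or mouse) plus NADPH at 37 °C. Loss of parent was followed by LC-MS-MS and reported as percent. Stability bands: low <40%, medium 40–60%, high >60%.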
# [3] = Metabolic stability in mouse liver microsomes assessed as parent compound remaining in presence of NADPH by LC-MS/MS method; type: ADME; procedure, shortened: as §1
# [4] = Absolute oral bioavailability in Balb/c mouse at 10 mg/kg; type: ADME, organism-based; conditions: in vivo
# Procedure, shortened: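 Male Balb/c mice dosed once orally at 10 mg/kg and once intravenously at 3 mg/kg. Either 4 animals per route were profiled individually, or sparse sampling used 24 mice with 3 per time point for mean profiles. Absolute oral bioavailability was derived from the two routes.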
# [5] = Apparent permeability across human Caco2 cells after 2 hrs by LC-MS method; type: ADME, cell-based; conditions: Caco-2
# Procedure, shortened: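 Caco-2 monolayers checked for integrity, then dosed alongside high- and low-permeability controls. Apical and basal samples taken at 2 h. Four transport conditions: A-B at pH 6.5/7.4 (0% or 0.5% BSA apical, 5% BSA basal), and A-B and B-A at pH 7.4/7.4 (0.5% BSA both sides). Compound quantified by LC/MS. Rapid transport defined as Papp >20 nm/s.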
# [6] = biological target: T2, Muscarinic acetylcholine receptor M2 (Homo sapiens) (UniProt P08172); experiment: Displacement of [3H]AF-DX384 from recombinant human muscarinic M2 receptor expressed in CHO cells at 10 uM after 60 mins by scintillation counting method relative to control; type: cell-based
# T2 sequence (whole entry): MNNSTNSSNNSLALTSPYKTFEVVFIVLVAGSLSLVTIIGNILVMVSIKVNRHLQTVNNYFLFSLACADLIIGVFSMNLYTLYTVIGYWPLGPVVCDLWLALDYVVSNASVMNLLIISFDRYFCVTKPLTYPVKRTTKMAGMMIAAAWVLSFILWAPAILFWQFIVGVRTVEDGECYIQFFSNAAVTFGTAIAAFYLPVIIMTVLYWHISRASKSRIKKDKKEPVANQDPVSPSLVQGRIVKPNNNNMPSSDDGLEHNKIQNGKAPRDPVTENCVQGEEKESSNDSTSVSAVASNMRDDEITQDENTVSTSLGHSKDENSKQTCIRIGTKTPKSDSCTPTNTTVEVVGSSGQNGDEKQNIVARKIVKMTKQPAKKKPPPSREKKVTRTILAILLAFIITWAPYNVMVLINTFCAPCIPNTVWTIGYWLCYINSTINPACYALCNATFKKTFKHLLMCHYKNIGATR
# [7] = Intrinsic clearance in human hepatocytes assessed per 10^6 cells at 5 uM; type: ADME, cell-based, Hepatocyte
SMILES,IC50 [1] [nM],Stability [2] [%],Stability [3] [%],bioavailability [4] [%],Papp at 2 h [5] [×10⁻⁶ cm/s],inhibition [6] [%],CLH [7] [mL/h]
CCC(NCc1ccc(OCCN2C(=O)CCC2=O)c(OC)c1)c1ccc2c(c1)CCO2 (stereo unspecified),1060,,,,,,
COc1cc(CN(Cc2ccc(F)cc2)C(C)c2ccc3c(c2)CCO3)ccc1OCCN1C(=O)CCC1=O (stereo unspecified),97,24,19,,,,
COc1cc(CN(CC2CCCCC2)C(C)c2ccc3c(c2)CCO3)ccc1OCCN1C(=O)CCC1=O (stereo unspecified),52,35,27,,,,
COc1cc(CNC(CC(C)C)c2ccc3c(c2)CCO3)ccc1OCCN1C(=O)CCC1=O (stereo unspecified),1800,,,,,,
COc1cc(CN(Cc2ccc(C(=O)O)cc2)C(C)c2ccc3c(c2)CCO3)ccc1OCCN1C(=O)CCC1=O (stereo unspecified),120,61,63,9,,,
COc1cc(CN(Cc2ccc(-c3nnn[nH]3)cc2)C(C)c2ccc3c(c2)CCO3)ccc1OCCN1C(=O)CCC1=O (stereo unspecified),126,51,77,,0.2,,
CCC(c1ccc2c(c1)CCO2)N(Cc1ccc(OCCN2C(=O)CCC2=O)c(OC)c1)CC(C)C (stereo unspecified),38,19,19,,,,
COc1cc(CN(C)C(CC(C)C)c2ccc3c(c2)CCO3)ccc1OCCN1C(=O)CCC1=O (stereo unspecified),330,,,,,,
COc1cc(CN(C)[C@H](C)c2ccc3c(c2)CCO3)ccc1OCCN1C(=O)CCC1=O,790,,,,,,
CCCC(c1ccc2c(c1)CCO2)N(C)Cc1ccc(OCCN2C(=O)CCC2=O)c(OC)c1 (stereo unspecified),110,9,8,,,,
COc1cc(CN(Cc2ccc(/C=C/C(=O)O)cc2)C(C)c2ccc3c(c2)CCO3)ccc1OCCN1C(=O)CCC1=O (stereo unspecified),138,84,87,,1.34,,
COc1cc(CN(CC(C)O)C(C)c2ccc3c(c2)CCO3)ccc1OCCN1C(=O)CCC1=O (stereo unspecified),77,2,0,,,,
COc1cc(CN(CC23CCC(C(=O)O)(CC2)CC3)C(C)c2ccc3c(c2)CCO3)ccc1OCCN1C(=O)CCC1=O (stereo unspecified),225,71,79,,6.56,,
CCCC(NCc1ccc(OCCN2C(=O)CCC2=O)c(OC)c1)c1ccc2c(c1)CCO2 (stereo unspecified),1200,,,,,,
COc1cc(CN(CCO)C(C)c2ccc3c(c2)CCO3)ccc1OCCN1C(=O)CCC1=O (stereo unspecified),82,3,4,,,,
COc1cc(CN(Cc2ccc(C(=O)O)cc2)[C@H](C)c2ccc(Cl)cc2)ccc1OCCN1C(=O)CCC1=O,345,98,100,,3.7,,
COc1cc(CNC(c2ccc3c(c2)CCO3)C2CCCC2)ccc1OCCN1C(=O)CCC1=O (stereo unspecified),3260,,,,,,
COc1cc(CN(C[C@H]2CC[C@H](C(=O)O)CC2)[C@H]2CCc3cc(Cl)ccc32)ccc1CCCN1C(=O)CCC1=O,1000,36,24,,16.5,,
COc1cc(CN(Cc2ccncc2)C(C)c2ccc3c(c2)CCO3)ccc1OCCN1C(=O)CCC1=O (stereo unspecified),130,41,42,,,,
COc1cc(CN(C)[C@@H](C)c2ccc3c(c2)CCO3)ccc1OCCN1C(=O)CCC1=O,154,,,,,,
COc1cc(CN(Cc2ccc(C(=O)O)cc2)C(c2ccc3c(c2)CCO3)C2CCCC2)ccc1OCCN1C(=O)CCC1=O (stereo unspecified),4200,52,,,,,
COc1cc(CN(CC(C)=O)C(C)c2ccc3c(c2)CCO3)ccc1OCCN1C(=O)CCC1=O (stereo unspecified),202,2,0,,,,
COc1cc(CN(CCCC(=O)O)C(C)c2ccc3c(c2)CCO3)ccc1OCCN1C(=O)CCC1=O (stereo unspecified),210,100,95,2,,,

SMILES,IC50 [1] [nM],Stability [2] [%],Stability [3] [%],bioavailability [4] [%],Papp at 2 h [5] [×10⁻⁶ cm/s],inhibition [6] [%],CLH [7] [mL/h]
Cc1cc(CN(C)C(C)c2ccc3c(c2)CCO3)ccc1OCCN1C(=O)CCC1=O (stereo unspecified),230,29,19,,,,
COc1cc(CN(Cc2cccnc2)C(C)c2ccc3c(c2)CCO3)ccc1OCCN1C(=O)CCC1=O (stereo unspecified),190,19,29,,,,
CC(c1ccc2c(c1)CCO2)N(C)Cc1ccc(OCCN2C(=O)CCC2=O)c(Cl)c1 (stereo unspecified),187,14,17,,,,
COc1cc(CN(CCCC(=O)O)C(c2ccc3c(c2)CCO3)C2CCCC2)ccc1OCCN1C(=O)CCC1=O (stereo unspecified),382,92,94,,3.21,,
COc1cc(CN(CC(C)C)C(C)c2ccc3c(c2)CCO3)ccc1OCCN1C(=O)CCC1=O (stereo unspecified),55,2,9,,,,
COc1cc(CN(CCN)C(C)c2ccc3c(c2)CCO3)ccc1OCCN1C(=O)CCC1=O (stereo unspecified),2200,48,13,,,,
CC(c1ccc2c(c1)CCO2)N(Cc1ccc(OCCN2C(=O)CCC2=O)c(Cl)c1)C[C@H]1CC[C@H](C(=O)O)CC1 (stereo partly specified),,56,92,,3.95,98,
COc1cc(CNC(C)c2ccc3c(c2)CCO3)ccc1OCCN1C(=O)CCC1=O (stereo unspecified),607,61,62,,,,
COc1cc(CN(C[C@H]2CC[C@H](C(=O)O)CC2)C(C)c2ccc3c(c2)CCO3)ccc1OCCN1C(=O)CCC1=O (stereo partly specified),,98,92,17.3,0.98,54,
CCC(c1ccc2c(c1)CCO2)N(CC)Cc1ccc(OCCN2C(=O)CCC2=O)c(OC)c1 (stereo unspecified),110,5,5,,,,
CCc1cc(CN(C[C@H]2CC[C@H](C(=O)O)CC2)[C@H]2CCc3cc(Cl)ccc32)ccc1OCCN1C(=O)CCC1=O,,94,96,,8.02,37,0.069
COc1cc(CNC(C)(C)c2ccc3c(c2)CCO3)ccc1OCCN1C(=O)CCC1=O,780,,,,,,
COc1cc(CN(Cc2ccc3c(c2)CCO3)C(C)c2ccc3c(c2)CCO3)ccc1OCCN1C(=O)CCC1=O (stereo unspecified),340,28,24,,,,
COc1cc(CN(C)C(C)c2ccc3c(c2)CCO3)ccc1OCCN1C(=O)CN(C)C1=O (stereo unspecified),202,28,26,,,,
COc1cc(CN(Cc2ccc3c(c2)CCO3)CC(C)C)ccc1OCCN1C(=O)CCC1=O,70,7,11,,,,
COc1cc(CN(C[C@H]2CC[C@H](C(=O)OC)CC2)[C@H]2CCc3cc(Cl)ccc32)ccc1OCCN1C(=O)CCC1=O,840,,,,,,
COc1cc(CN(C)C(C)c2ccc3c(c2)CCO3)ccc1NCCN1C(=O)CCC1=O (stereo unspecified),443,,,,,,
COc1cc(CN(C[C@H]2CC[C@H](C(=O)O)CC2)[C@@H]2CCc3cc(Cl)ccc32)ccc1OCCN1C(=O)CCC1=O,,54,55,,6.62,,
COc1cc(CNCc2ccc3c(c2)CCO3)ccc1OCCN1C(=O)CCC1=O,290,61,67,,,,
COc1cc(CN(C)C(C)c2ccc3c(c2)CCO3)ccc1OCCN1C(=O)CNC1=O (stereo unspecified),240,60,55,,,,
COc1cc(CN(C[C@H]2CC[C@H](C(=O)O)CC2)[C@H]2CCc3cc(Cl)ccc32)ccc1SCCN1C(=O)CCC1=O,,15,3,,7.24,,
CCC(c1ccc2c(c1)CCO2)N(Cc1ccc(C(=O)O)cc1)Cc1ccc(OCCN2C(=O)CCC2=O)c(OC)c1 (stereo unspecified),160,60,78,,1.46,,
COc1cc(CN(C)C(C)c2ccc3c(c2)CCO3)ccc1OCCN1C(=O)CSC1=O (stereo unspecified),120,4,7,,,,
